Like-named read-outs stand apart in the source and are kept apart here. Some results are limits rather than exact numbers.

A short description of one series: Sedimentation velocity. It counts as physicochemical.
For series [1] the following is noted: ref 7c, 7d, cited from earlier work.
Series [2] is classed as physicochemical. As to conditions: from sedimentation velocity on diluted samples. The essentials: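 Diluted neutral-pH and protofibril Aβ40 samples were loaded into 12 mm path-length cells, equilibrated 2 h at 20.0° C, and spun at 20,000-50,000 rpm. Detection used absorbance at 280 nm and Rayleigh interference. Data were analysed as continuous c(s) distributions of Lamm equation solutions with maximum-entropy regularization, and sedimentation coefficients were corrected to 20° C water.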

A short description of series [3]: Persistence of Aβ40 protofibrils in quiescent solution. It counts as physicochemical.
The nature of series [4]: Size exclusion chromatography. It counts as physicochemical. As to conditions: protofibril sample; SEC deemed unreliable by the authors. The gist of the method: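 Superose 6 10/300 GL column (Vc = 24 ml); 50 μl Aβ40 sample injected and eluted at 0.5 ml/min. The column was equilibrated in either 10 mM sodium phosphate (pH 7.4) or 20 mM NaOH, with or without 150 mM NaCl. Apparent molecular weight was read from elution volume.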

Series [5] is classed as physicochemical.
For series [6] the following is noted: typical values; cited from earlier work.
For series [7] the following is noted: 37° C; cited from earlier work.
[8] abbreviates: protofibril sample, 2.0 mM Aβ40.

On to “Aβ40: 40-residue amyloid-β peptide, made by FMOC solid-phase synthesis”, for which, in the series “Sedimentation velocity” (neutral pH sample, 2.0 mM Aβ40), the “apparent molar mass of slowly sedimenting species” value was 4.7 kDa, the “estimated molar masses of aggregates” value is reported as “around 0.4 MDa” and the “sedimentation coefficients of aggregates (broadly distributed around)” value is reported as “around 11 S”. Besides, in the series “Sedimentation velocity” (neutral pH sample, 2.0 mM Aβ40, pH 7.5), the “aggregates as fraction of the loading signal” value is reported as “approximately 75%”. The “sedimentation coefficient of slowly sedimenting species” value in “Sedimentation velocity” (neutral pH sample, 2.0 mM Aβ40, remaining material) is about 0.6 S. In addition, in the series “Sedimentation velocity” (setting [8]), the “apparent molar masses of rapidly sedimenting species” value is given as “roughly 10 MDa” and the “fraction of material consisting of rapidly sedimenting species” value was “approximately 95%”. Also, the “incubation time for evolution of spherical assemblies to mature fibrils” value in series [1] (TEM, without sonication or agitation) is “more than 50 h”. Besides, the “size of long-lived spherical assemblies” value in series [1] (formed at 4° C, pH 7.4, 100 μM peptide) is on record as about 650 kDa. Moreover, in series [2] (neutral pH sample), the “quasi-equilibrium solubility of Aβ40 assemblies” value is listed as “greater than 10 μM”. Besides, the “quasi-equilibrium solubility of Aβ40 assemblies” value in series [2] (protofibril sample) is “greater than 10 μM”. Besides, the stability of protofibrils result in series [3] (quiescent solutions at pH 7.5, TEM) is “stable for at least several weeks”. Moreover, the persistence of protofibrils result in series [3] (room temperature, without sonication or agitation of the Aβ40 solution) was “at least 20 days”. In addition, the “apparent molecular weight of a large fraction of material” value in series [4] is “greater than 1 MDa”. For the same substance, the monomeric fraction in series [5] (high pH samples) is over 90%. The “fraction of protofibrillar assemblies” value in series [5] (protofibril samples) is reported as over 90%. The “quasi-equilibrium solubility of mature fibrils” value in series [6] is recorded as “less than 1 μM”.
Take “Aβ42: 42-residue amyloid-β peptide; literature results only”: the “time for subsequent conversion to fibrils” value in series [7] is on record as at most 12 days.
